Assay outcomes from PubChem BioAssay.
Hck-Nef inh: blocks Nef-activated human Hck kinase; AID 463187; Recombinant Hck-YEEI plus Nef, Z-Lyte FRET kinase assay; inhibition, % at 20 µM; 0.68% of 220,000 active; P08631;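 active means Hck-Nef kinase inhibition above about 50%, limit read from the data; inactive means inhibition below that limit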;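 further: 0% = DMSO with Hck plus Nef and 100% = Hck alone without Nef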
RanGTP-Impb inh: disruptors of Ran-importin-beta complex formation – biochemical, FRET, CFP-Ran, YFP-importin-beta, homogeneous, primary screen; cell-free CFP-Ran/YFP-importin-beta FRET ratio; inhibition, % (no concentration beside the values); 1.1% of 300,000 active; AID 2216;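 active means more than half of the replicate wells show a fall in the fluorescence ratio signal beyond about 16%, limit read from the data, passing the limit was not always enough; inconclusive means exactly half of the replicate wells pass the set limit; inactive means fewer than half of replicates pass the limit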;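 further: 0% = DMSO wells and 100% = Ran loaded with GDP instead of GTP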
TbHK1 inh: blocks Trypanosoma brucei hexokinase 1 activity. recombinant TbHK1, G6PDH-coupled NADH A340. inhibition, % at 10 µM. 0.11% of 220,000 active. AID 1430;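 active means inhibition of 50% or more in the single-dose primary screen; inactive means inhibition below 50%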
Runt-SMMHC FRET: blocks binding of human RUNX1 Runt domain to CBFb-SMMHC. Q01196+Q13951. Cerulean-Runt/Venus-CBFb-SMMHC FRET ratio 530/480, 1 h. inhibition, % at 20 µM. 0.74% of 220,000 active. AID 1434;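 active means mean inhibition across duplicate retests at 20 µM reaching about 50%, limit read from the data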;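 further: 0% = DMSO wells and 100% = wells with excess untagged CBFb-SMMHC; inhibitors lower the FRET ratio by blocking Runt binding to CBFb-SMMHC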
Target sequence (Q01196 whole entry, looked up, the tested form may be a part): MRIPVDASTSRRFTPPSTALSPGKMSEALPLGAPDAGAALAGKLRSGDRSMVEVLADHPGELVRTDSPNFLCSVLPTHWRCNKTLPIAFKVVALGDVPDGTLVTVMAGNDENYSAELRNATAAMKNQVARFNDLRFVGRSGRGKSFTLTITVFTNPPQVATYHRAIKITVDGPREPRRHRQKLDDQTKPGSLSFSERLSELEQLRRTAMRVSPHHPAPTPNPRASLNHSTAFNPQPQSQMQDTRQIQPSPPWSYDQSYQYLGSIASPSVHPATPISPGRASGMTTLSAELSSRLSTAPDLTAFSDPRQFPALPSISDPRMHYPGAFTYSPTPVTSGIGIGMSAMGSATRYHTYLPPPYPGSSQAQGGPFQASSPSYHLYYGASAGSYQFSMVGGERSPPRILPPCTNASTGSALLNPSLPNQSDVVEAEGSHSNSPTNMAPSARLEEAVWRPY
Target sequence (Q13951 whole entry, looked up, the tested form may be a part): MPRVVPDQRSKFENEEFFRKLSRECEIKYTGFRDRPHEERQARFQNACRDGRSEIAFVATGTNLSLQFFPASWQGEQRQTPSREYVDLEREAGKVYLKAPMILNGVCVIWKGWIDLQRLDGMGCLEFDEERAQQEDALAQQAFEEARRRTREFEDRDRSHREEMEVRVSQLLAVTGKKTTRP
Runt-CBFb FRET: inhibitors of human RUNX1 Runt domain binding to CBFb; Cerulean-Runt/Venus-CBFb FRET ratio 530/480, 1 h; inhibition, % at 20 µM; 0.46% of 220,000 active; AID 1496; Q01196+Q13951;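 active means inhibition over about 50% at 20 µM in the single-dose screen, limit read from the data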;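 further: 0% = DMSO wells and 100% = excess unlabeled CBFb competitor control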
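Doses: 20 µM compound in 1% DMSO | Material: Cerulean-labeled Runt domain protein | Amount: Each fluorescent fusion protein 100 nM | Schedule: Two 1 h room-temperature incubations shielded from light | Measured by: FRET fluorescence | Evaluation: Loss of energy transfer signal | Controls: Unlabeled CBFb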
p97 inhibitor: blocks human p97 ATPase activity. 0.42% of 220,000 active. inhibition, % at 8 µM. recombinant p97 ATPase, Kinase-Glo ATP luminescence, 3 h. P55072; in the data active means inhibition above about 15%;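 further: 0% = DMSO vehicle and 100% = wells lacking enzyme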
* hit, by the source's call; u = inconclusive; x = no result shown. Rows were chosen to be rich in hits. Some 2.1% of all compounds tested hit in one or more screens of this group.

SMILES | Hck-Nef inh | RanGTP-Impb inh | TbHK1 inh | Runt-SMMHC FRET | Runt-CBFb FRET | p97 inhibitor
CCC(C)[C@H]1COCCS(=O)(=O)N1Cc1ccc(Cl)cc1Cl (stereo partly specified) | x | -5 | x | x | x | x
CCCn1nc(NC(=O)c2ccco2)c2cc3ccccc3nc21 | 20 | 46* | 2 | 58 | 15 | -1
CN1CCCC1CCNc1ccc2oc3ccccc3c(=O)c2c1 (stereo unspecified) | x | -73 | x | x | x | x
Cc1cccn2c(=O)c(/C=C(\C#N)C(=O)NC3CCS(=O)(=O)C3)c(N3CCC(C)CC3)nc12 (stereo unspecified) | 39 | 84* | 0 | 63* | 19 | -6
O=C(NCCc1ccccc1)c1ccc2nc(-c3ccco3)c(-c3ccco3)nc2c1 | 15 | 39* | -9 | -45 | 2 | 4
COc1ccc(C(=O)NCCNC(=O)c2cnccn2)cc1 | x | -2 | x | x | x | x
COC(=O)c1c(NC(=O)C2COc3ccccc3O2)sc2c1CCN(Cc1ccccc1)C2 (stereo unspecified) | 1 | 69* | -6 | 50 | 29 | -4
Cc1cccn2c(=O)c3cc(C(=O)N4CCOCC4)n(C)c3nc12 | x | 4 | x | x | x | x
CC1Cc2cc(S(=O)(=O)N3CCC(C(N)=O)CC3)ccc2N1C(=O)C1CC1 (stereo unspecified) | x | 18* | x | x | x | x
CCOC(=O)c1c(NC(=O)CSc2nnc3c(n2)[nH]c2ccc(F)cc23)sc(C(C)=O)c1C | -4 | x | -3 | -7 | -5 | -2
COc1ccc2nc(NCCCNC(=O)c3cc(OC)c(OC)c(OC)c3)c(C#N)cc2c1 | 6 | 126* | 11 | 38 | 57* | 0
O=c1[nH]c2cc3c(cc2cc1CN(CCc1ccccc1)Cc1nnnn1CC1CCCO1)OCO3 (stereo unspecified) | 3 | -75 | -33 | 62* | -92 | 2
Cc1cc([N+](=O)[O-])c(C)cc1-c1ccc(/C=N/NC(=O)Cn2nnnc2N)o1 | 53* | -5 | -18 | 12 | 19 | 3
COc1ccc(OCC(=O)NCc2ccc(Cl)cc2)cc1 | x | 1 | x | x | x | x
O=C(CN1C(=O)S/C(=C\c2ccc(F)cc2)C1=O)NC1C=CS(=O)(=O)C1 (stereo unspecified) | x | 16* | x | x | x | x
Cc1ccccc1CCNC(=O)C1CC(O)CN1C(=O)Nc1ccccc1 (stereo unspecified) | x | -2 | x | x | x | x
Cc1ccc(C2=N/C(=C\N(C)C)C(=O)O2)cc1 | 4 | 17* | -72 | -1 | 0 | 2
CCC(=O)Oc1ccc2c(C)cc(=O)oc2c1C(=O)CC | 154* | 1 | -28 | -1 | 6 | 7
CCc1cc[n+](-c2nc3ccccc3nc2[N-]S(=O)(=O)c2ccc(Br)s2)cc1 | 0 | 41* | -12 | 69* | -9 | 5
COc1cccc(/C(O)=C/c2nc3ccc(C(=O)NCCc4ccc(Cl)cc4)cc3[nH]c2=O)c1 | 5 | 32* | -9 | 10 | -11 | -2
CCOC(=O)c1cc2c(=O)n3ccccc3nc2n(Cc2ccco2)c1=NC(=O)c1ccccc1OC | 19 | 62* | -16 | 86* | 89* | 5
CCn1c(SCC(=O)N/N=C(\C)c2ccco2)nnc1-c1ccccc1 | 25 | -7 | 0 | -1 | -2 | 4
O=C(Nc1ccccc1)c1ccc(=O)[nH]n1 | x | 10 | x | x | x | x
CN1CCCc2cc3c(C(F)(F)F)cc(=O)oc3nc21 | 2 | 132* | 1 | 42 | 12 | 2
Cc1ccc(N(CCC#N)C(=O)COC(=O)C2CCN(S(=O)(=O)c3ccc(C)c(C)c3)CC2)cc1 | x | -3 | x | x | x | x
SMILES | Hck-Nef inh | RanGTP-Impb inh | TbHK1 inh | Runt-SMMHC FRET | Runt-CBFb FRET | p97 inhibitor
O=C(CSc1nc2[nH]ncc2c(=O)n1-c1ccc(Cl)c(Cl)c1)NCc1ccccc1Cl | 24 | -1 | 1 | 1 | 0 | 4
COc1ccc(S(=O)(=O)Nc2cc3c4c(c2)CCN4C(=O)CC3)cc1OC | x | 6 | x | x | x | x
CCCCn1nc(NC(=O)CCC)c2cc3cc(OC)ccc3nc21 | x | 71* | x | x | x | x
CCn1nc(NC(=O)CC(C)C)c2cc3ccc(C)cc3nc21 | x | 10 | x | x | x | x
CSc1nsc(/C=C/Nc2ccc(C(=O)O)cc2)c1C#N | 21 | 7 | -2 | -1 | 1 | -2
Cc1onc(-c2ccccc2)c1C(=O)Nc1sc2c(c1C(N)=O)CCC2 | 0 | 51* | -18 | -4 | -1 | -2
